C2C12 statin – suppressors of simvastatin-induced myotoxicity in C2C12 myotubes; actives 0.78% (n = 330,000); ATP luminescence, 48 h; scaled: DMSO 0, geranylgeraniol control 100; AID 602340; rescue of ATP level, % at 7.49 µM;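 active = mean ATP rescue above about 67%, or every replicate alone reaching that limit, limit read from the data, passing the limit was not always enough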;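 note: myotubes were challenged with 10 µM simvastatin during compound exposure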
Cneo AK release – Cryptococcus neoformans lysis via adenylate kinase release. C. neoformans lysis, adenylate kinase release luminescence, 4 h; normalised: neutral wells 0, clomiphene wells 100. lysis activity, % at 15 µM. actives 0.2% (n = 360,000). AID 651654;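 active = mean lysis activity across replicates of at least 80%, whatever share of replicates individually reach that level; inactive = mean lysis activity below 80%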
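Test system: log-phase Cryptococcus neoformans yeast cells. Input: 5 × 10^6 yeast cells/mL. Medium: fresh YPD growth medium. Doses: single dose. Incubation: static 4 h at 37 °C with compound, 1 h detection. Measured by: luminescent adenylate kinase detection reagent. Read-out: signal increase indicating cell lysis. Benchmarks: Clomiphene.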
XiGFP reactiv – activators of X-chromosome reactivation in mouse fibroblasts | XiGFP mouse fibroblasts, % GFP-positive cells imaging, 3 d; cells co-treated with 5-aza-dC sensitizer; scaled so ellipticine positive control = 100% | activation, % at 7.58 µM | actives 0.055% (n = 360,000) | AID 743238;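 active = mean normalized replicate activation at least 10% and every replicate at or above 10%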;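 note: 0% = median of on-plate neutral control wells and 100% = ellipticine 6 µM median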
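Assay system: SV40-immortalized XiGFP fibroblast cells, line 68-5-11; buffer or medium: DMEM plus 5-aza-dC sensitizer; compound: one concentration, pinned; timing: compounds 3 days, fix/stain 15 min at room temperature; benchmarks: positive control ellipticine, 6 µM final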
DENV2 CPE rescue – DENV2-induced cell death inhibition | actives 1.7% (n = 350,000) | CPE inhibition, % at 9.99 µM | AID 651640 | DENV2-infected cells, cytopathic effect rescue, plate reader; in the data active = CPE inhibition above about 20%, passing the limit was not always enough; tested in BHK-21 cells;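 note: 0% = median of neutral control wells and 100% = median of positive control wells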
* = called active by the depositor; . = no result given; ! = not active in a repeat. Compounds with a hit are over-represented: about 2.1% of the library has one in this group of screens.

SMILES	C2C12 statin	Cneo AK release	XiGFP reactiv	DENV2 CPE rescue
Cc1noc(C)c1NC(=O)Nc1cccc2c1O[C@H](CN(C)S(=O)(=O)c1cn(C)cn1)[C@@H](C)CN([C@H](C)CO)C2=O	14	-1	0	13
Cn1c(CSc2ncn[nH]2)nc2ccccc21	98*	-2	.	.
Cc1ccc(S(=O)(=O)N(C)C[C@@H]2Oc3c(NC(=O)Nc4ccccc4)cccc3C(=O)N([C@@H](C)CO)C[C@@H]2C)cc1	-9	-8	2	-1
CC(NC(=O)c1c(N)[nH]c(C(=O)c2ccc(Cl)cc2)c1-c1ccc(Br)cc1)c1cccc2ccccc12 (stereo unspecified)	.	.	1	39*
COc1ccc(NC(=O)N[C@@H]2CC[C@H](CCn3cc(-c4ccc(F)cc4)nn3)O[C@@H]2CO)cc1	9	3	0	3
Cc1cc(C)cc(NC(=O)Cn2nnc(C(=O)NCc3cccs3)c2N)c1	-8	.	0	27*
COc1ccc(NC(=O)CSc2nnc(-c3ccccc3Cl)n2Cc2ccco2)c(OC)c1	115*	1	.	.
C[C@@H]1CCCCO[C@H](CN(C)C(=O)Nc2ccc(C(F)(F)F)cc2)[C@@H](C)CN([C@@H](C)CO)C(=O)c2cc(NS(=O)(=O)c3ccc(F)cc3)ccc2O1	.	-1	0	-3
CO[C@H]1CN(C)C(=O)c2ccc(NC(=O)C3CCOCC3)cc2OC[C@H](C)N(Cc2cccnc2)C[C@H]1C	-7	-2	0	4
C[C@H]1CN([C@@H](C)CO)C(=O)c2cccc(NS(=O)(=O)c3ccccc3)c2O[C@H]1CN(C)Cc1ccc(C(F)(F)F)cc1	-28	-2	0	78*
CC(C)NC(=O)N1[C@@H](CO)[C@@H](c2ccccc2)C12CN(C(=O)c1ccccn1)C2	.	.	0	14
COCC(=O)N(C)C[C@@H]1Oc2ncc(-c3ccc(C)cc3)cc2C(=O)N([C@@H](C)CO)C[C@@H]1C	32	-1	-1	4
COc1ccc(Br)cc1CN1CCN(C(=O)c2ccc(OC)c(OC)c2)CC1	-4	.	0	6
COc1ccccc1-c1nnc2sc(-c3ccc(N(C)C)cc3)nn12	.	4	0	42*
CCCC(=O)N1CCC2(CC1)CN(C(=O)Nc1ccc(F)cc1)[C@@H](CO)c1c2c2ccc(OC)cc2n1C	.	.	0	-7
CN1C(=O)c2cc(NS(=O)(=O)c3cccc(F)c3)ccc2OC[C@@H]2O[C@@H](CC(=O)N3CCc4ccccc4C3)CC[C@H]21	20	0	0	.
C/C=C/c1ccc([C@H]2[C@H](CO)N[C@H]2CN(C(=O)C2CCC2)C(C)C)cc1	-11	4	0	23*
COCC(=O)NC[C@@H]1[C@@H](c2ccc(C3=CCCC3)cc2)[C@@H](CO)N1C(=O)C1CC1	0	-4	1	25*
C[C@H](O)[C@@H]1CN2CCc3c([nH]c4ccccc34)[C@@H]2C[C@@H]1N(C)C(=S)Nc1ccc(C#N)cc1	5	3	0	25*
Cc1ccc(OCCn2c(=S)[nH]c3ccccc32)c(C(C)C)c1	19	97*	0	-9
COc1ccc(CN2C[C@@H](CO)O[C@@H](n3cnc4c(NCc5ccc(F)cc5)ncnc43)C2)cc1	81*	0	0	-1
O=C(Nc1ccccc1Cl)NC1(C(=O)N2CCCCC2)CCCCC1	101*	-6	.	.
COc1ccc2c3c(n(C)c2c1)[C@H](CO)N(C(=O)c1ccncc1)CC31CN(CC2CC2)C1	.	.	0	8
COc1ccc(NC(=O)N(C)C[C@H]2OCCCC[C@@H](C)Oc3ccc(NS(=O)(=O)c4cn(C)cn4)cc3C(=O)N([C@H](C)CO)C[C@@H]2C)cc1	.	-1	0	-12
O=[N+]([O-])c1ccccc1S(=O)(=O)N1CCN(Cc2ccc(OCCO)cc2)CC1	.	1	.	4
COc1cccc(CNC(=O)[C@@H]2CCCN2C(=O)[C@@H]2CCCN2C(=O)c2cccc(Cl)c2)c1	.	.	0	3
CCC(=O)N1CCCCN2[C@H](C1)[C@@H](c1ccc(C#Cc3cccnc3)cc1)[C@@H]2CO	-19	-3	0	24*
COc1ccccc1-c1ccc2n(c1=O)C[C@@H]1[C@@H](CO)[C@H](C(=O)NCC3CC3)N(S(C)(=O)=O)[C@H]21	-36	58	0	8
C[C@@H]1CCCCO[C@@H](CN(C)C(=O)Nc2ccc(F)cc2)[C@H](C)CN([C@H](C)CO)C(=O)c2cc(NC(=O)C3CCCCC3)ccc2O1	.	-1	0	32*
C[C@H](CO)N1C[C@H](C)[C@@H](CN(C)C(=O)C2CCCCC2)Oc2cc(Br)ccc2S1(=O)=O	12	.	-1	.
